pIC50: −log10 of the molar value.
How the values were obtained:
[1] = target: Dipeptidyl peptidase 2 (Homo sapiens, UniProt Q9UHL4); experiment: Inhibition of QPP
[2] = Half life in Sprague-Dawley rat at 1 mg/kg, iv or 2 mg/kg, po; format: ADME, organism-based; conditions: in vivo
Method in brief: (§1)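 Single iv dose of 1 mg/kg or oral dose of 2 mg/kg, given in water. Plasma clearance and half-life come from dosing; Cmax is the peak plasma level after oral dosing. Oral bioavailability was derived from the po versus iv data.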

[3] = Bioavailability in dog at 2 mg/kg, po; format: ADME, organism-based, Canis lupus familiaris; conditions: in vivo; method in brief: as §1
[4] = Cmax in dog at 1 mg/kg, iv or 2 mg/kg, po; format: ADME, organism-based, Canis lupus familiaris; conditions: in vivo; method in brief: as §1
[5] = Plasma clearance in monkey at 1 mg/kg, iv or 2 mg/kg, po; format: ADME, organism-based, Macaca mulatta; conditions: rhesus monkey; method in brief: as §1
[6] = Plasma clearance in Sprague-Dawley rat at 1 mg/kg, iv or 2 mg/kg, po; format: ADME, organism-based; method in brief: as §1
[7] = Cmax in Sprague-Dawley rat at 1 mg/kg, iv or 2 mg/kg, po; format: ADME, organism-based; conditions: in vivo; method in brief: as §1
[8] = Cmax in monkey at 1 mg/kg, iv or 2 mg/kg, po; format: ADME, organism-based, Macaca mulatta; conditions: rhesus monkey, in vivo; method in brief: as §1
[9] = (§2) Half life in dog at 1 mg/kg, iv or 2 mg/kg, po; format: ADME, organism-based, Canis lupus familiaris; conditions: in vivo; method in brief: as §1
[10] = Bioavailability in Sprague-Dawley rat at 2 mg/kg, po; format: ADME, organism-based; conditions: in vivo; method in brief: as §1
[11] = Plasma clearance in dog at 1 mg/kg, iv or 2 mg/kg, po; format: ADME, organism-based, Canis lupus familiaris; method in brief: as §1
[12] = Half life in monkey at 1 mg/kg, iv or 2 mg/kg, po; format: ADME, organism-based, Macaca mulatta; conditions: rhesus monkey, in vivo; method in brief: as §1
[13] = Bioavailability in monkey at 2 mg/kg, po; format: ADME, organism-based, Macaca mulatta; conditions: rhesus monkey, in vivo; method in brief: as §1
[14] = target: Dipeptidyl peptidase 4 (Homo sapiens, UniProt P27487); experiment: Inhibition of DPP4
[15] = target: Dipeptidyl peptidase 8 (Homo sapiens, UniProt Q6V1X1); experiment: Inhibition of DPP8
[16] = tested on: Canis familiaris; experiment: as §2; format: ADME, organism-based, Canis lupus familiaris; conditions: in vivo; method in brief: as §1

Sequence of Dipeptidyl peptidase 8 (Q6V1X1 whole entry): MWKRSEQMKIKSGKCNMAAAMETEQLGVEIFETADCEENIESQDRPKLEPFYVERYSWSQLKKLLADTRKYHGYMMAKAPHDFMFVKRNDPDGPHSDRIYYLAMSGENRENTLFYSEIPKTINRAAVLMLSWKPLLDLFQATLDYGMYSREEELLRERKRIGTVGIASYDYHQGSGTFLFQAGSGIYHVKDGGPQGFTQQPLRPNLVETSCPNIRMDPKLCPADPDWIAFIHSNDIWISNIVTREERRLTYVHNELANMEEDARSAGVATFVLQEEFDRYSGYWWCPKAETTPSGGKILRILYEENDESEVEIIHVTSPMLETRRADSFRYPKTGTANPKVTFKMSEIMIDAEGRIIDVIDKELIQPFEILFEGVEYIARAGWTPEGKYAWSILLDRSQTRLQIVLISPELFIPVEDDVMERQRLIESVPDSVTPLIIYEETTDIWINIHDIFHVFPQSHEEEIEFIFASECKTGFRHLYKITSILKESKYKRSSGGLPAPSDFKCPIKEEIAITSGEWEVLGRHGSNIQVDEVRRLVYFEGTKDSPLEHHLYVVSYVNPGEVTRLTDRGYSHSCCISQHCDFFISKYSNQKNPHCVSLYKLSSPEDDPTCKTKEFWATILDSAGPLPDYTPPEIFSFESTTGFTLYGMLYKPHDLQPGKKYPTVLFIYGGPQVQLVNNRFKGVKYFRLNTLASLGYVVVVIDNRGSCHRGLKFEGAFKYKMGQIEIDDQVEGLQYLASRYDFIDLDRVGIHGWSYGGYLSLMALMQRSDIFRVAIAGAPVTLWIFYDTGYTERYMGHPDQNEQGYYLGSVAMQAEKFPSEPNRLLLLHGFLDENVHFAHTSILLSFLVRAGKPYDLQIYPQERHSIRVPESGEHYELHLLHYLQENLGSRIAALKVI
Sequence of Dipeptidyl peptidase 4 (P27487 whole entry): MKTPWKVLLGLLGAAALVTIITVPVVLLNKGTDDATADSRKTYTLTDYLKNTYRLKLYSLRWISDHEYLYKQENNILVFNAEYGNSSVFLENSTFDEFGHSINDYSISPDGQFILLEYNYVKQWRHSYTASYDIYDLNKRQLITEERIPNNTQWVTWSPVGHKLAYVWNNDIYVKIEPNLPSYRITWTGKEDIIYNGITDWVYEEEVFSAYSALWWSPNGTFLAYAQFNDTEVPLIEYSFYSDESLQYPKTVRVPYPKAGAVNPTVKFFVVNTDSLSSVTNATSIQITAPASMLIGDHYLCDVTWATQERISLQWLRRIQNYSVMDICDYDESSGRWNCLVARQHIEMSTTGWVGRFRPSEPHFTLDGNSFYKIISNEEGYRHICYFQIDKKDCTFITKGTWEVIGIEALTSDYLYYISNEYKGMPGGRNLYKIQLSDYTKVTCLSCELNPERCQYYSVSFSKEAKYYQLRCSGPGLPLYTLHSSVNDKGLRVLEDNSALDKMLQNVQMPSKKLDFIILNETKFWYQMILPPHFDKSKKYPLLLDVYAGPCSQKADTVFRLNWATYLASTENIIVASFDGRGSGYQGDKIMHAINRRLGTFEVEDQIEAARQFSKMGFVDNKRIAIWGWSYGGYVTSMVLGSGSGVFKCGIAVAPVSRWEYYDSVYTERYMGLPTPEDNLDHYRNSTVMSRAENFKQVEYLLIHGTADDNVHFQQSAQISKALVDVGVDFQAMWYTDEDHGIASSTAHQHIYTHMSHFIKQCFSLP

Row | Structure (SMILES) | pIC50 [1] | half-life [2] [h] | clearance [6] [mL/min/kg] | Cmax [7] [nM] | bioavailability [10] [%] | further results
1 | CC1C(=O)NCCCN1C(=O)C[C@H](N)Cc1cc(F)ccc1F (some centres undefined) | < 4.00 |  |  |  |  | 
2 | C[C@H]1CNC(=O)[C@@H](C)N(C(=O)C[C@H](N)Cc2cc(F)c(F)cc2F)C1 |  | 1.5 | 92.8 | 140 | 49 | bioavailability [3]: 77%; Cmax [4]: 1210 nM; clearance [5]: 39.4 mL/min/kg; Cmax [8]: 290 nM; half-life [9]: 8.1 h; clearance [11]: 8.1 mL/min/kg; half-life [12]: 4.4 h; bioavailability [13]: 59%
3 | C[C@@H]1C(=O)N(C2CC2)CCCN1C(=O)C[C@H](N)Cc1cc(F)c(F)cc1F |  | 4.3 | 51 | 570 | 45 | 
4 | N[C@@H](CC(=O)N1CCCNC(=O)C1CC(F)(F)F)Cc1cc(F)c(F)cc1F (some centres undefined) |  | 2 | 94 | 90 | 36 | 
5 | C[C@@H]1C(=O)N[C@H](C(F)(F)F)CCN1C(=O)C[C@H](N)Cc1cc(F)c(F)cc1F | < 4.00 |  |  |  |  | pIC50 [14]: 6.86
6 | CC1CCNC(=O)CN1C(=O)C[C@H](N)Cc1cc(F)c(F)cc1F (stereo in doubt; 13b) | < 4.00 |  |  |  |  | pIC50 [15]: < 4.00; pIC50 [14]: 5.98
7 | C[C@@H]1CCN(C(=O)C[C@H](N)Cc2cc(F)c(F)cc2F)[C@H](Cc2ccccn2)C(=O)N1 |  | 2 | 97 | 10 | 8.1 | 
8 | C[C@@H]1C(=O)N2CCC[C@@H]2CCN1C(=O)C[C@H](N)Cc1cc(F)c(F)cc1F |  | 1.4 | 152 | 40 | 21 | 
9 | N[C@@H](CC(=O)N1CCCNC(=O)C1)Cc1cc(F)c(F)cc1F | < 4.00 |  |  |  |  | 
10 | C[C@@H]1C(=O)N(C)CCCN1C(=O)C[C@H](N)Cc1cc(F)c(F)cc1F | < 4.00 | 1.3 | 113 | 130 | 29 | 
11 | CCN1CCCN(C(=O)C[C@H](N)Cc2cc(F)ccc2F)[C@H](C)C1=O | < 4.00 | 0.8 | 152 | 30 | 7.4 | 
12 | C[C@@H]1C(=O)N(CC(F)(F)F)CCCN1C(=O)C[C@H](N)Cc1cc(F)c(F)cc1F |  | 1.7 | 82 | 80 | 23 | 
13 | C[C@@H]1C(=O)N(CC(=O)O)CCCN1C(=O)C[C@H](N)Cc1cc(F)ccc1F | < 4.00 |  |  |  |  | pIC50 [15]: < 4.00; pIC50 [14]: 7.16
14 | COC(=O)CN1CCCN(C(=O)C[C@H](N)Cc2cc(F)ccc2F)[C@H](C)C1=O | < 4.00 |  |  |  |  | pIC50 [14]: 7.94
15 | CC1CCNC(=O)CN1C(=O)C[C@H](N)Cc1cc(F)c(F)cc1F (stereo in doubt; 13a) | 4.36 |  |  |  |  | pIC50 [15]: < 4.00; pIC50 [14]: 6.12
16 | C[C@@H]1CCN(C(=O)C[C@H](N)Cc2cc(F)c(F)cc2F)[C@H](C)C(=O)N1 |  | 1.5 | 87 | 170 | 64 | bioavailability [3]: 88%; Cmax [4]: 1290 nM; clearance [5]: 42.3 mL/min/kg; Cmax [8]: 430 nM; t1/2 [16]: 7.2 h; clearance [11]: 8.5 mL/min/kg; half-life [12]: 4.7 h; bioavailability [13]: 71%
17 | C[C@@H]1C(=O)N(C2CC2)CCCN1C(=O)C[C@H](N)Cc1cc(F)ccc1F | < 4.00 | 1.6 | 132 | 50 | 19 | 
